# Activity calls are given as the source filed them.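 The calls were made as follows, unless noted: active = viability loss from added drug above about 55%, and viability with drug at most 40%, in both replicates (limit read from the data, passing the limit was not always enough); inconclusive = both conditions met in only one replicate; inactive = neither replicate meets both conditions.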
# Legend:
# [1] = Her2 expression decrease, cell viability multiplex – SKBR3 breast tumor cells, AlphaScreen, ATP viability, primary screen (AID 461;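 active = Her2 level under about 52% in both replicate screens, with viability over 70% of control, limit read from the data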;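 as to Her2 level: lower value means less Her2 protein in the cells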;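 as to viability: percent of carrier control wells set as 100% viability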); details: SKBR3 Her2 protein level, 18-24 h, measured here: SKBR3 viability, ATP luminescence, at 10 µM
# [2] = biological target: Receptor tyrosine-protein kinase erbB-2 (Homo sapiens) (UniProt P04626); assay: as above; details: 18-24 h, at 10 µM, stronger effect = lower value
# Sequence of Receptor tyrosine-protein kinase erbB-2 (Homo sapiens) (P04626 whole entry, looked up): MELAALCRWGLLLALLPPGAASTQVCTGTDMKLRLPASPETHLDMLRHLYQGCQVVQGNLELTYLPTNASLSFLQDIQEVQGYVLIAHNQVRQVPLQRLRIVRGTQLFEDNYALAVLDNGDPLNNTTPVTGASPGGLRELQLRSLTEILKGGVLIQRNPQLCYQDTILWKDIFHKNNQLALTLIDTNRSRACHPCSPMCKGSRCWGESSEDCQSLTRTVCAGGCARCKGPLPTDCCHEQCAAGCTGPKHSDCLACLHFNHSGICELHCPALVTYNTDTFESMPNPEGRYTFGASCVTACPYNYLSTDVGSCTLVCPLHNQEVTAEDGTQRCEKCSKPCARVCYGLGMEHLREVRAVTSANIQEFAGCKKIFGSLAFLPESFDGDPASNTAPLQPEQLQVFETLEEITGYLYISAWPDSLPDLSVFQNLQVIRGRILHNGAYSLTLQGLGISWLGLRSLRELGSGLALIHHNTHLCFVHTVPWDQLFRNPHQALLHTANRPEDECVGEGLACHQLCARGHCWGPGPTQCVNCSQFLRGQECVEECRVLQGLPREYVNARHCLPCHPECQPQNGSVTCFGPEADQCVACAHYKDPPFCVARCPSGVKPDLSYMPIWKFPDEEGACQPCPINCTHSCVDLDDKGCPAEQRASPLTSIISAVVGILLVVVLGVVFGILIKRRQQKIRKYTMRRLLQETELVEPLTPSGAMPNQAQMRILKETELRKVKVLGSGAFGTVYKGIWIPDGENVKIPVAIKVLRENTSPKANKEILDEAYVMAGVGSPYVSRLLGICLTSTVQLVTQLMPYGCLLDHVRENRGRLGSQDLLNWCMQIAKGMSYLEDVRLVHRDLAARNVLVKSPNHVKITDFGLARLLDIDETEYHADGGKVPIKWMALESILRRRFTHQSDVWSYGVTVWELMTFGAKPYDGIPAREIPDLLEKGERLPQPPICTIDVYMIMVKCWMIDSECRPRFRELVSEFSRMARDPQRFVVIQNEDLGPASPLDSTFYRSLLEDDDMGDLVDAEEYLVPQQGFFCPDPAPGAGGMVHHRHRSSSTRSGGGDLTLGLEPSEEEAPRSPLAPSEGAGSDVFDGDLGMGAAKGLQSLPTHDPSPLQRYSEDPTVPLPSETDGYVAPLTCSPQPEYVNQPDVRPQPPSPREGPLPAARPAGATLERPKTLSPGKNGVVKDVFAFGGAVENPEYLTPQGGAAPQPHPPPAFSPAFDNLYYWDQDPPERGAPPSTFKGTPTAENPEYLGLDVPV
# [3] = reduced viability of SK-BR-3 breast cancer cells – cell-based, 24 h, human, pilot screen (AID 572;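 active = viability at or below 10% of carrier control in both of two separate runs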;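 also: compound exposure lasted between 18 and 24 h rather than exactly 24 h; 100% = carrier-treated control wells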); details: SK-BR-3 viability, CellTiter-Glo luminescence, at 10 µM, stronger effect = lower value
# [4] = HUVEC growth inhibition – cell-based, human, primary screen (AID 575;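 active = viability at or below 30% in both replicate assays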;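 also: 100% = median of untreated cell wells with 0.1% DMSO on each plate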); details: HUVEC proliferation, CellTiter-Glo luminescence, 72 h; at 10 µM; stronger effect = lower value
# How it was run: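 Material: primary human umbilical vein endothelial cells / Schedule: 72 h exposure, 37 °C, 5% CO2, 30 min RT equilibration / Signal: ATP-based CellTiter-Glo luminescent read / Read-out basis: percent of median DMSO-control luminescence / Control set: 32 DMSO-only cell-control wells (high), 32 MePR drug-control wells (low) per plate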
# [5] = H69AR cell proliferation blockers – human, duplicate replicates, primary screen (AID 580;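 active = viability at or under a set limit in both replicates, limit being median viability minus 3 SD, cut at about 48% in these data, passing the limit was not always enough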;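 also: 100% = mean luminescence of untreated wells and 0% = no signal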); details: H69AR lung tumor cells viability, ATP luminescence, 72 h; at 10 µM; stronger effect = lower value
# [6] = MRP1 drug-resistance reversers in H69AR cells – cell-based, doxorubicin co-treatment, pilot screen (AID 601); details: CellTiter-Glo, 72 h, at 10 µM; for differential viability (reversal): stronger effect = higher value
# [7] = yeast transport mutant growth inhibition pilot in 384-well plates, post-Golgi transport modulator project (AID 636; in the data active = inhibition above about 31%); details: absorbance 615 nm, about 18 h, stronger effect = higher value
# [8] = growth suppression of yeast trafficking mutant, preliminary HTS, modulators of trafficking downstream of Golgi apparatus project, 1536-format plate, OD 615 nm (AID 637; in the data active = inhibition above about 30%); details: yeast transport mutant growth, absorbance 615 nm, 18 h; stronger effect = higher value
# [9] = H69AR cells + 2 uM doxorubicin, measured here: viability with 2 uM doxorubicin, stronger effect = lower value
# [10] = H69AR cells, compound alone cytotoxicity
SMILES,viability [1],Her2 level [2],viability [3],viability [4],viability [5],differential viability (reversal) ([6]; H69AR cells + 2 uM doxorubicin),"viability [6, 9]","viability [6, 10]",inhibition [7],inhibition [8]
CC(=O)Nc1ccc(NS(=O)(=O)c2ccc(Cl)c(C(=O)O)c2)cc1,106%,108% (inactive),106% (inactive),100% (inactive),103% (inactive),9.96% (inactive),92.8%,103%,-4.61% (inactive),-3.17% (inactive)
CCOC(=O)N1CCN(C(=O)c2ccc(N3C(=O)CCC3=O)cc2)CC1,110%,110% (inactive),110% (inactive),104% (inactive),105% (inactive),17.4% (inactive),87.6%,105%,-7.03% (inactive),-9.83% (inactive)
COCCCn1c(SCC(=O)N2CCc3ccccc32)nnc1-c1ccoc1C,108%,80% (inactive),108% (inactive),93.8% (inactive),98.4% (inactive),2.4% (inactive),96%,98.4%,-4.67% (inactive),0.65% (inactive)
COCc1nnc(NC(=O)c2ccc(NC(C)=O)cc2)s1,100%,102% (inactive),100% (inactive),86.4% (inactive),105% (inactive),14.8% (inactive),90.2%,105%,0.13% (inactive),-9.19% (inactive)
Cc1c(NC(=O)c2coc(=O)c(Br)c2)c(=O)n(-c2ccccc2)n1C,85%,27.5% (active),85% (inactive),72.9% (inactive),1.47% (active),-0.165% (inactive),1.64%,1.47%,-4.55% (inactive),-4.92% (inactive)
CCCCn1c(CN2CCN(CCO)CC2)nc2ccccc21,84%,92% (inactive),84% (inactive),91.8% (inactive),96% (inactive),5.24% (inactive),90.7%,96%,-0.39% (inactive),-6.55% (inactive)
Cc1ccc(OCC(=O)N2CCN(C(=O)CCC3CCCC3)CC2)cc1,104%,93.5% (inactive),104% (inactive),94.6% (inactive),86.6% (inactive),-13.4% (inactive),100%,86.6%,-6.89% (inactive),-2.33% (inactive)
CCC(C)NC(=O)CSC1=Nc2ccccc2C2=NC(CC(=O)NCc3ccccc3)C(=O)N12 (stereo not given),96.5%,88% (inactive),96.5% (inactive),85.7% (inactive),107% (inactive),13.1% (inactive),94.2%,107%,-3.03% (inactive),-3.02% (inactive)
Cc1cc(C(=O)Nc2sc3c(c2C#N)CCCCC3)cs1,91.5%,92.5% (inactive),91.5% (inactive),76.6% (inactive),77.1% (inactive),-4.53% (inactive),81.7%,77.1%,-3.47% (inactive),-4.1% (inactive)
COc1cc(C2C(C#N)=C(C)NC3=C2C(=O)CC(C)(C)C3)ccc1O (stereo not given),100%,84% (inactive),100% (inactive),94.7% (inactive),101% (inactive),3.54% (inactive),97.1%,101%,-6.13% (inactive),-7.46% (inactive)
Cc1cc2oc(C(=O)NC3CCS(=O)(=O)C3)c(C)c2cc1C (stereo not given),99.5%,98% (inactive),99.5% (inactive),97.7% (inactive),93.7% (inactive),22.6% (inactive),71%,93.7%,1.45% (inactive),1.48% (inactive)
Cc1ccc2cc(CN(CC(C)C)C(=O)C3CCCO3)c(=O)[nH]c2c1 (stereo not given),95%,98% (inactive),95% (inactive),102% (inactive),102% (inactive),5.11% (inactive),96.8%,102%,-2.5% (inactive),-4.18% (inactive)
O=S(=O)(c1ccc(OCC(O)CN2CCc3ccccc3C2)cc1)N1CCOCC1 (stereo not given),89%,83.5% (inactive),89% (inactive),98.2% (inactive),87.6% (inactive),2.98% (inactive),84.6%,87.6%,-1.71% (inactive),-2.73% (inactive)
Cc1cccc(N(C)C(=O)c2cc3cc4ccc(C)cc4nc3o2)c1,89%,73.5% (inactive),89% (inactive),57.1% (inactive),12% (active),-36.7% (inactive),48.8%,12%,-4% (inactive),-4.26% (inactive)
CCOC(=O)N1CCC(NC(=O)CCC(=O)N2CC(C)Oc3ccc(Cl)cc32)CC1 (stereo not given),104%,96% (inactive),104% (inactive),94.6% (inactive),92.5% (inactive),6.71% (inactive),85.8%,92.5%,-5.53% (inactive),-9.33% (inactive)
CCCCOc1ccccc1NC(=O)c1ccco1,87%,93% (inactive),87% (inactive),76.6% (inactive),62.9% (inactive),-14.4% (inactive),77.3%,62.9%,-0.93% (inactive),-0.16% (inactive)
COC(=O)c1cc2ccsc2n1CC(=O)N(C)c1ccccc1,89.5%,94.5% (inactive),89.5% (inactive),90.2% (inactive),84.2% (inactive),0.29% (inactive),84%,84.2%,0.26% (inactive),-1.83% (inactive)
CCOc1cc(NC(=O)c2ccccn2)c(OCC)cc1NC(=O)CC(C)C,74%,102% (inactive),74% (inactive),63.1% (inactive),89% (inactive),-6.29% (inactive),95.2%,89%,1.2% (inactive),-6.23% (inactive)
COCCN1CN(S(=O)(=O)c2ccccc2)c2nc3ccccc3nc21,101%,93.5% (inactive),101% (inactive),109% (inactive),98% (inactive),-2.97% (inactive),101%,98%,-3.95% (inactive),13.6% (inactive)
COc1ccc2c(=O)c3c(=O)n(Cc4ccco4)c(-c4cc(OC)c(OC)c(OC)c4)nc3oc2c1,67%,82.5% (inactive),67% (inactive),67.9% (inactive),36.1% (active),-1.67% (inactive),37.8%,36.1%,-2.53% (inactive),-10% (inactive)
O=C(CCc1ccc(S(=O)(=O)N2CCOCC2)cc1)NCCc1ccccn1,100%,102% (inactive),100% (inactive),94.8% (inactive),87.9% (inactive),-13.7% (inactive),102%,87.9%,-1.04% (inactive),-4.13% (inactive)
COc1ccc(C(C(C(=O)c2cccs2)N2CCOCC2)N2CCOCC2)cc1OC (stereo not given),102%,112% (inactive),102% (inactive),84.3% (inactive),102% (inactive),4.94% (inactive),96.6%,102%,-1.97% (inactive),0% (inactive)
O=C(CN1C(=O)CCSc2ccccc21)Nc1ccc2c(c1)OCO2,124%,85.5% (inactive),124% (inactive),97.6% (inactive),103% (inactive),0.09% (inactive),103%,103%,-2.5% (inactive),-4.13% (inactive)
O=C(c1cccc(C(=O)N2CCN(c3ccc(F)cc3)CC2)c1)N1CCN(c2ccc(F)cc2)CC1,110%,102% (inactive),110% (inactive),74% (inactive),73.4% (inactive),24% (inactive),49.4%,73.4%,3.51% (inactive),2.95% (inactive)
Cc1cc(=O)oc(C)c1C(=O)O,102%,118% (inactive),102% (inactive),97.1% (inactive),92% (inactive),7.3% (inactive),84.7%,92%,-6.1% (inactive),9.34% (inactive)
c1ccc2c(c1)nc(-c1ccncc1)n1nnnc21,96.5%,99.5% (inactive),96.5% (inactive),93.5% (inactive),93.2% (inactive),8.75% (inactive),84.4%,93.2%,-6% (inactive),-0.16% (inactive)
CN(Cc1ccccc1)Cc1nc2c([nH]1)c(=O)[nH]c(=O)n2C,92%,90.5% (inactive),92% (inactive),79.2% (inactive),90.9% (inactive),8.36% (inactive),82.6%,90.9%,-3.6% (inactive),-1.31% (inactive)
CC(C)CCNC(=O)NC(=O)CSc1nnc(-c2ccccc2Br)o1,95%,95.5% (inactive),95% (inactive),85.8% (inactive),104% (inactive),2.91% (inactive),101%,104%,-4.74% (inactive),0% (inactive)
